Molecules are shown by their SMILES.

In series [1] the test system is C. elegans N2 strain. In words: In vitro nematocidal. Set-up: species or system Caenorhabditis elegans. In a few lines:
(§1)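 C. elegans strains kept on NGM with E. coli. L1 obtained by bleaching and hatching eggs on unseeded NGM at 20 °C (~24 h). Thirty L1 per well, in triplicate, exposed in M9 to test compound at final 10–100,000 ng/mL with 0.5% DMSO, 72 h, 20 °C. Controls: DMSO, albendazole, ivermectin. Motility scored visually by inverted microscope; no movement = dead. EC50 by nonlinear regression; three independent replicates.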

The nature of series [2]: MTT cytotoxicity testing on HepG2. Format: cell-based, human. Particulars: human, HepG2 cells. In short, it runs like this:
(§2)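 Cells seeded at 20,000/well in MEM with 10% FBS, grown 24 h at 37 °C under 5% CO₂. Medium then replaced by test compound at final 10–100,000 ng/mL in MEM with 0.5% DMSO, 24 h. MTT added for 4 h; formazan dissolved in 4 mM HCl/0.1% NP-40 in isopropanol. Absorbance read at 590 nm, reference 620 nm. Viability relative to untreated; CC50 by nonlinear regression; three independent replicates.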

Series [3] can be described thus: MTT cytotoxicity testing on Caco-2. Format: cell-based, human. The note with it: human, Caco-2 cells. In a few lines: as §2
In general terms: Formazan colour is commonly taken as a measure of viable cells.

In series [4] the test system is C. elegans JD608 strain. In words: In vitro nematocidal. Particulars: Caenorhabditis elegans, 72 h. In short, it runs like this:
as §1

In series [5] the test system is C. elegans CB347 strain. In words: In vitro nematocidal. Set-up: species or system Caenorhabditis elegans. In short, it runs like this:
as §1

Series [6] relates to T. spiralis muscle-stage larvae (L1). In words: In vitro nematocidal. Also on record: species or system Trichinella spiralis. In short, it runs like this: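 Female ICR mice (8 weeks old) were infected orally with 100 larvae. Muscle larvae were recovered at day 60 by 0.7% pepsin/0.7% HCl digestion and kept in RPMI with 10% FCS and penicillin/streptomycin. Thirty larvae per well, in triplicate, with test compound at final 10–100,000 ng/mL and 0.5% DMSO, 72 h, 37 °C. Controls: DMSO, albendazole, ivermectin. EC50 by nonlinear regression; three independent replicates.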

The test system of series [7] is HepG2 cells. In words: MTT cytotoxicity testing on HepG2. Format: cell-based, human. The note with it: HepG2, 24 h exposure, MTT; mean ± S.E. In a few lines:
as §2

For series [8], the system named is Caco-2 cells. As to the kind of experiment: MTT cytotoxicity testing on Caco-2. Type of series: cell-based, human. Particulars: Caco-2, 24 h exposure, MTT; mean ± S.E. In a few lines: as §2
For series [9] the following is noted: no reference given; cited from earlier work.
The test system of series [10] is T. spiralis muscle larvae. Also on record: species or system Trichinella spiralis. In a few lines: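 Muscle larvae were exposed to one concentration of test compound or to 0.5% DMSO. Extraction: cold methanol twice, then water, with freeze–thaw cycles and centrifugation at 4 °C; pooled extracts dried. Separation on C18 at 40 °C, 0.3 mL/min, formic acid water/acetonitrile gradient. Q-TOF ESI±, IDA with survey scan m/z 100–1000; pooled QCs. Processed in MS-DIAL and MetaboAnalyst; 3 biological × 2 technical replicates.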

The mark [11] stands for this setting: T. spiralis metabolite, quercetin at EC50 vs DMSO.
[12] abbreviates: T. spiralis, quercetin at EC50 vs DMSO control.

The EC50 is the concentration needed to bring the measured effect to its halfway point. A lower EC50 goes with higher potency in that assay. In general, CC50 refers to the concentration that lowers cell viability or growth by half. A higher CC50 goes with better tolerance by the cells. In the case of `CCCSc1ccc2nc(NC(=O)OC)[nH]c2c1` [ABZ, albendazole, reference compound], the EC50 in [1] (Caenorhabditis elegans, 72 h) was 672 ± 73 µM; in series [4], 788 ± 22.6 µM; in [5] (Caenorhabditis elegans, 72 h), more than 1000 µM; in series [6] (Trichinella spiralis, 72 h), 129 ± 34.1 µM. Also, the CC50 at 24 h in series [2] and in series [3] was more than 1000 µM in each case.

Turning to `O=c1cc(-c2ccc(O)cc2)oc2cc(O)cc(O)c12` [Apigenin, apigenin], the EC50 in [1] (Caenorhabditis elegans, 72 h) was 218 ± 11.2 µM; in [4] it was 51.3 ± 1.46 µM; in series [5] (Caenorhabditis elegans, 72 h) it was 55.8 ± 4.89 µM; in [6] (Trichinella spiralis, 72 h), more than 1000 µM. Besides, the CC50 at 24 h was 53.3 ± 4.52 µM in series [2] and more than 1000 µM in series [3].

Take `COc1ccc([C@@H]2CC(=O)c3c(O)cc(O)cc3O2)cc1O` [Hesperetin, hesperetin]: the half-maximal effective concentration (EC50) is 283 ± 23.9 µM in [1] (Caenorhabditis elegans, 72 h); 51.7 ± 2.92 µM in series [4]; more than 1000 µM in series [5] (Caenorhabditis elegans, 72 h). Further, the 50% cytotoxic concentration (CC50) at 24 h in series [2] is more than 1000 µM; in series [3], 56.3 ± 6.18 µM.

With `CC[C@H](C)[C@H]1O[C@]2(CC[C@@H]1C)C[C@@H]1C[C@@H](C/C=C(\C)[C@@H](O[C@H]3C[C@H](OC)[C@@H](O[C@H]4C[C@H](OC)[C@@H](O)[C@H](C)O4)[C@H](C)O3)[C@@H](C)/C=C/C=C3\CO[C@@H]4[C@H](O)C(C)=C[C@@H](C(=O)O1)[C@]34O)O2` [IVM, ivermectin, reference compound], the EC50 in series [1] (C. elegans N2 (wild type), L1, 72 h at 20 °C, motility, mean ± S.E.) was found to be 17.7 ± 1.85 µM; in series [5] (C. elegans CB347 (albendazole-resistant), L1, 72 h at 20 °C, motility, mean ± S.E.), 15.4 ± 6.07 µM; in [6] (T. spiralis muscle-stage larvae, 72 h at 37 °C, motility, mean ± S.E.), 107 ± 7.89 µM. Also, the figures for the CC50 in series [7] and in series [8] were 14.9 ± 1.39 µM and 20 ± 5.28 µM, respectively.

Turning to `C[C@@H]1O[C@@H](O[C@H]2[C@H](Oc3cc(O)c4c(c3)O[C@H](c3ccc(O)cc3)CC4=O)O[C@H](CO)[C@@H](O)[C@@H]2O)[C@H](O)[C@H](O)[C@H]1O` [Naringin, naringin], the EC50 in series [1] (Caenorhabditis elegans, 72 h) was more than 1000 µM; in series [4], more than 1000 µM; in [5] (Caenorhabditis elegans, 72 h), more than 1000 µM. For the same compound, the cytotoxic concentration (CC50) at 24 h in series [2] is more than 1000 µM; in series [3] it was 249 ± 65.3 µM.

In [1] (Caenorhabditis elegans, 72 h), `O=c1c(O)c(-c2ccc(O)c(O)c2)oc2cc(O)cc(O)c12` [Quercetin, quercetin] displayed an EC50 of 80.5 ± 20.3 µM. In series [9], the Oral bioavailability is less than 5%. For the same compound, the CC50 at 24 h in [2] was more than 1000 µM. For the same compound, in series [10] (setting [11]), the “Log2 (FC) 1-Heptadecanoyl-sn-glycero-3-phosphocholine” value is given as -1.6835, the “Log2 (FC) 3-Phosphoglyceric Acid” value is reported as -1.0514, the “Log2 (FC) 7alpha-Hydroxy-4-cholesten-3-one” value was 2.1364 and the “Log2 (FC) Arachidonic acid” value is recorded as -1.1472. Moreover, in series [10] (setting [11]), the “Log2 (FC) Coenzyme q6” value turned out to be 1.8385, the “Log2 (FC) Deoxyguanosine” value is -2.4539, the “Log2 (FC) Inosine” value is -2.6373 and the “Log2 (FC) LacCer(d18:1/16:0)” value turned out to be 2.6728. In addition, in series [10] (setting [11]), the “Log2 (FC) Lignoceric acid” value amounted to 4.0956, the “Log2 (FC) Linoleic acid” value is listed as 2.1922, the “Log2 (FC) Linolenic acid” value is 2.7081 and the “Log2 (FC) LysoPC(0:0/18:0)” value is reported as -1.4886. In series [10] (setting [11]), the “Log2 (FC) LysoPE(0:0/16:0)” value is -1.8636, the “Log2 (FC) LysoPE(0:0/18:2(9Z,12Z))” value is reported as -1.4991, the “Log2 (FC) Menaquinone 4” value was 2.2163 and the “Log2 (FC) N-Acetyl-D-Galactosamine” value stood at 4.5233. In addition, in [10] (setting [11]), the “Log2 (FC) PC(P-18:1(9Z)/P-16:0)” value amounted to 2.1307, the “Log2 (FC) Phosphatidylethanolamine” value is listed as -1.0876, the “Log2 (FC) Tetradecanoylcarnitine” value is -2.0664 and the “Log2 (FC) Vitamin K1” value was found to be 1.8127. In series [10] (setting [12]), the Down-regulated features came to 68 and the Up-regulated features result is recorded as “Around 204”. In [3], the CC50 at 24 h was more than 1000 µM. In series [4], this compound displayed an EC50 of 45.3 ± 4.92 µM. In series [5] (Caenorhabditis elegans, 72 h), the half-maximal effective concentration (EC50) came out at 76.2 ± 7.4 µM. The compound further displayed an EC50 in [6] (Trichinella spiralis, 72 h) of 147 ± 28.2 µM.

In the case of `COc1ccc(-c2cc(=O)c3c(OC)c(OC)c(OC)c(OC)c3o2)cc1` [Tangeretin, tangeretin], the EC50 in series [1] (Caenorhabditis elegans, 72 h) was more than 1000 µM; in [4] it was 43.1 ± 11.2 µM; in series [5] (Caenorhabditis elegans, 72 h) it was more than 1000 µM. Also, the results for the CC50 at 24 h in [2] and in series [3] were 251 ± 35 µM and 531 ± 70.3 µM, respectively.
